Legend:
Sus scrofa [1] = species on record: Sus scrofa; test: Inhibition of ADP-induced platelet aggregation at 100 ug/mL; assay type: functional
Method in brief: (§1)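 Platelet-rich plasma from pig blood anticoagulated with sodium citrate (final 0.3 g/100 mL in blood), spun 500g for 20 min at 20 °C; about 2.0–8.0×10^8 platelets/mL, counted in duplicate. ADP-induced aggregation followed turbidimetrically at 600 nm with stirring (Born method). Criterion: 50% inhibition at ≤100 mcg/mL test compound, compared with adenosine as standard.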

Oryctolagus cuniculus [2] = species on record: Oryctolagus cuniculus; test: Ratio of I50 of compound and I50 of theophylline for inhibition of cAMP phosphodiesterase isolated from rabbit lung
Method in brief: (§2)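 Partially purified cAMP PDEs from beef heart, rabbit lung and rabbit kidney. Assay mixture in 0.5 mL: 25 μmol Tris-HCl pH 7.5, 5 μmol MgCl2, 10–75 μg enzyme protein, 350 pmol [3H]cAMP, and at least seven inhibitor concentrations (0.5 μM–5 mM). 5'-AMP formed measured at at least three time points (3–12 min) to confirm linear rates. I50 read graphically from % inhibition vs log concentration; α = I50 compound / I50 theophylline, with theophylline run in each experiment.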

Oryctolagus cuniculus [3] = species on record: Oryctolagus cuniculus; test: Ratio of I50 of compound and I50 of theophylline for inhibition of cAMP phosphodiesterase isolated from rabbit kidney
Sus scrofa [4] = species on record: Sus scrofa; test: Inhibition of ADP-induced platelet aggregation at 50 ug/mL; assay type: functional; method in brief: as §1
Bos taurus = species on record: Bos taurus; test: Relative inhibition of bovine heart cAMP phosphodiesterase compared to theophylline; method in brief: as §2
[5] = Inhibition of ADP-induced platelet aggregation at 100 ug/mL
Oryctolagus cuniculus [6] = species on record: Oryctolagus cuniculus; test: Relative inhibition of rabbit lung cAMP Phosphodiesterase compared to theophylline (Insoluble)
Sus scrofa [7] = species on record: Sus scrofa; test: Inhibition of ADP-induced platelet aggregation at 25 ug/mL; assay type: functional; method in brief: as §1
Oryctolagus cuniculus [8] = species on record: Oryctolagus cuniculus; test: Relative inhibition of rabbit lung cAMP Phosphodiesterase compared to theophylline; method in brief: as §2
[9] = system: cAMP phosphodiesterase (Bos taurus); test: Relative inhibition of beef heart cAMP phosphodiesterase compared to theophylline; details: target entry is the homologue from another species

| Structure (SMILES) | Ratio (Oryctolagus cuniculus [2]) | Ratio (Oryctolagus cuniculus [3]) | further results |
| --- | --- | --- | --- |
| CCOC(=O)c1cnc2ccnn2c1N | 0.9 | 1 | inhibition at 100 µg/mL (Sus scrofa [1]): 94%; inhibition at 50 µg/mL (Sus scrofa [4]): 50% |
| CCOc1cc(C)nc2ccnn12 | 1.4 |  |  |
| CCNc1c(C(=O)OCC)cnc2c(Br)cnn12 | 4 | 8 | inhibition at 100 µg/mL (Sus scrofa [1]): 77% |
| CCOC(=O)c1cnc2c(C(=O)OCC)cnn2c1N | 1.5 | 2 | Ratio (Bos taurus): 0.7; inhibition at 100 µg/mL (Sus scrofa [1]): 96%; inhibition at 50 µg/mL (Sus scrofa [4]): 47% |
| CCOC(=O)c1cnc2ccnn2c1NN(C)C | 2 | 1.1 |  |
| CCCOc1c(OCC)cnc2c(CC)cnn12 | 1.6 | 1.3 |  |
| CCCCNc1cc(C)nc2c(Br)cnn12 | 1.5 |  |  |
| CCCOc1cc(C)nc2c(CC)cnn12 | 5.4 |  |  |
| Nc1ncnc2c1ncn2[C@@H]1O[C@H](CO)[C@@H](O)[C@H]1O [ADENOSINE] |  |  | inhibition at 100 µg/mL [5]: 64% |
| CCOC(=O)c1cnc2c(Br)cnn2c1N |  |  | inhibition at 100 µg/mL (Sus scrofa [1]): 68%; Ratio (Oryctolagus cuniculus [6]): Insoluble; inhibition at 25 µg/mL (Sus scrofa [7]): 67% |
| CCOC(=O)c1cnc2ccnn2c1N(CC)CC | 1.8 | 2 | Ratio (Bos taurus): 2.3 |
| CCOC(=O)c1cnc2c(CC)cnn2c1SCC | 13 | 5.5 |  |
| CCOC(=O)c1cnc2c(CC)cnn2c1NN(C)C | 3.7 | 1.4 |  |
| CCCNc1cc(C)nc2c(CC)cnn12 | 9.4 |  |  |
| Cc1cc(N2CCCCC2)n2nccc2n1 |  |  | Ratio (Oryctolagus cuniculus [8]): 2.4; Ratio [9]: 1.5 |
| CCCNc1c(C(=O)OCC)cnc2c(CC)cnn12 | 3.6 | 3.2 |  |
| CCOC(=O)c1cnc2c(Br)cnn2c1NCCO | 1.3 | 3.1 | inhibition at 100 µg/mL (Sus scrofa [1]): 72% |
| CCSc1cc(C)nc2c(CC)cnn12 | 8.9 |  |  |
| CCOC(=O)c1cnc2c(C(=O)OCC)cnn2c1O | 0.6 | 0.4 | inhibition at 100 µg/mL (Sus scrofa [1]): 68%; inhibition at 50 µg/mL (Sus scrofa [4]): 23% |
| CCCNc1c(C(=O)OCC)cnc2c(Br)cnn12 | 6 | 7.2 | inhibition at 100 µg/mL (Sus scrofa [1]): 50% |

| Structure (SMILES) | Ratio (Oryctolagus cuniculus [2]) | Ratio (Oryctolagus cuniculus [3]) | further results |
| --- | --- | --- | --- |
| CCCNc1c(C(=O)OCC)cnc2ccnn12 | 5.9 | 13 |  |
| CCOc1cnc2c(CC)cnn2c1NCC(=O)O | 0.7 | 0.4 |  |
| Cc1cc(NCCO)n2nccc2n1 | 0.5 |  |  |
| COC(CNc1cc(C)nc2c(Br)cnn12)OC | 6.8 |  |  |
| Cc1cc(NN)n2nccc2n1 | 1.5 |  |  |
| CCOC(=O)c1cnc2c([N+](=O)[O-])cnn2c1N |  |  | Ratio (Oryctolagus cuniculus [6]): Insoluble |
| CCCOc1c(C(=O)OCC)cnc2c(Br)cnn12 | 2.7 | 1.8 |  |
| CCOC(=O)c1cnc2ccnn2c1S | 2 | 1 | Ratio (Bos taurus): 1.2 |
| CCOC(=O)c1cnc2ccnn2c1Cl | 0.6 | 0.6 |  |
| CCNc1c(C(=O)OCC)cnc2ccnn12 | 4.3 | 5.2 | inhibition at 100 µg/mL (Sus scrofa [1]): 86%; inhibition at 50 µg/mL (Sus scrofa [4]): 42% |
| CCOC(=O)c1cnc2c(Br)cnn2c1N(CC)CC | 6 | 6 | Ratio (Bos taurus): 3.5 |
| CCOC(=O)c1cnc2ccnn2c1NCC(=O)O | 1.7 | 1.2 | inhibition at 100 µg/mL (Sus scrofa [1]): 76%; inhibition at 50 µg/mL (Sus scrofa [4]): 67% |
| CCOC(=O)c1cnc2c(Br)cnn2c1O | 0.5 | 1 | inhibition at 100 µg/mL (Sus scrofa [1]): 88%; inhibition at 50 µg/mL (Sus scrofa [4]): 34% |
| CCCOc1c(C(=O)OCC)cnc2ccnn12 | 0.6 | 0.6 |  |
| CCCOc1c(C(=O)OCC)cnc2c(CC)cnn12 | 2.4 | 2.4 |  |
| CCCNc1c(OCC)cnc2c(CC)cnn12 | 3.7 | 3.4 |  |
| CCOC(=O)c1cnc2ccnn2c1NCCO | 1.5 | 0.3 | inhibition at 100 µg/mL (Sus scrofa [1]): 92%; inhibition at 50 µg/mL (Sus scrofa [4]): 47% |
| CCOc1cnc2c(CC)cnn2c1NCCC(=O)O | 1 | 0.6 |  |
| CCOC(=O)c1cnc2ccnn2c1SCC | 4.3 | 0.8 |  |
| CCOC(=O)c1cnc2c(Br)cnn2c1NCC(=O)O | 2.4 | 1.5 | Ratio (Bos taurus): 2.6 |

From ChEMBL document CHEMBL1122019, “Synthesis and enzymic activity of 6-carbethoxy- and 6-ethoxy-3,7-disubstituted-pyrazolo[1,5-a]pyrimidines and related derivatives as adenosine cyclic 3' ,5'-phosphate phosphodiesterase inhibitors” (1982)
